According to ChEMBL document CHEMBL3763100, “Structure-guided design of new indoles as negative allosteric modulators (NAMs) of N-methyl-D-aspartate receptor (NMDAR) containing GluN2B subunit” (Bioorg Med Chem, 2016):
pIC50: −log10 of the molar value. Active and inactive are the calls of the source. No cut-off for these calls is given here.

Columns and labels:
[1] = molecular target: Glutamate receptor ionotropic, NMDA 2B (Rattus norvegicus) (UniProt Q00960); assay: Displacement of [3H]ifenprodil from Wistar rat cerebral cortex GluN2B receptor at 0.1 uM after 120 mins relative to control; format: tissue-based
Sequence of Glutamate receptor ionotropic, NMDA 2B (Rattus norvegicus) (Q00960 27-1482 limits assumed): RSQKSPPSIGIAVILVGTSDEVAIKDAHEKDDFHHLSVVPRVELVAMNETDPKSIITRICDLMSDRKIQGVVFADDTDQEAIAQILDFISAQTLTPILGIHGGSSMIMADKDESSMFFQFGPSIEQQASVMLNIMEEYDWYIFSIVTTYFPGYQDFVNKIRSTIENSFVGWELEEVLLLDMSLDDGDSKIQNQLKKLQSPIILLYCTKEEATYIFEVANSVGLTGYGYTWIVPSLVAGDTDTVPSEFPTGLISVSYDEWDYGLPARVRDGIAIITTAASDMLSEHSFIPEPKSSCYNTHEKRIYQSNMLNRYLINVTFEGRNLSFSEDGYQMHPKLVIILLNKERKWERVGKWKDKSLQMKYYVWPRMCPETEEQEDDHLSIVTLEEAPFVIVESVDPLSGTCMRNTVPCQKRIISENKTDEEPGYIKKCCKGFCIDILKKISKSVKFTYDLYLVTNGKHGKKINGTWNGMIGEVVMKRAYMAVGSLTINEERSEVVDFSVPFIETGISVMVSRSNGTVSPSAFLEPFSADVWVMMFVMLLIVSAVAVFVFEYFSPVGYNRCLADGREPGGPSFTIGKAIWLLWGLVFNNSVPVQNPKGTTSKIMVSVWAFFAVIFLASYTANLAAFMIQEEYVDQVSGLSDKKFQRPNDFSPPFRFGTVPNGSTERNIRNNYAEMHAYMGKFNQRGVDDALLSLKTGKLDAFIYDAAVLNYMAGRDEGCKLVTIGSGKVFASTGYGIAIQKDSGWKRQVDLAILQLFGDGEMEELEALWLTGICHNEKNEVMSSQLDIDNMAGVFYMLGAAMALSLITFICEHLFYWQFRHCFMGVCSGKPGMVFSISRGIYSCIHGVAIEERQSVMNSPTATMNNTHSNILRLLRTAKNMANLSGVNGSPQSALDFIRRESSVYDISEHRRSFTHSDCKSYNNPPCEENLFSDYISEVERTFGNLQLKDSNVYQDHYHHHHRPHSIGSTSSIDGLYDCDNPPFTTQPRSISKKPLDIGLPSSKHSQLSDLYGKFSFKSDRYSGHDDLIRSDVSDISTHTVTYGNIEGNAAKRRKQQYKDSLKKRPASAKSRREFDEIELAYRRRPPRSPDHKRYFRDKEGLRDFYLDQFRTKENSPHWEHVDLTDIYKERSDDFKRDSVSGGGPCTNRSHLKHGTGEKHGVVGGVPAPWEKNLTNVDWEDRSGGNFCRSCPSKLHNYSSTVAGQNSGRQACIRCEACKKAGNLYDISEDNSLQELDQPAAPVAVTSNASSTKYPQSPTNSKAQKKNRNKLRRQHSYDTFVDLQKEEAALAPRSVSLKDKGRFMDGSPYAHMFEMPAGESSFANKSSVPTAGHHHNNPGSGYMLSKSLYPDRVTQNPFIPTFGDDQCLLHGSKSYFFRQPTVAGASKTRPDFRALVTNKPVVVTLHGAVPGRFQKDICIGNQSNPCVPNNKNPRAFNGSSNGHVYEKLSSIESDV
In short: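 Male Wistar-derived rat cerebral cortex membranes (175 ± 25 g rats) in Tris-HCl pH 7.4. […] Filtration, washing and counting followed. Test compounds were run at three concentrations in duplicate, with 0.1 μM used for % inhibition.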

[2] = molecular target: Glutamate receptor ionotropic, NMDA 2B (Rattus norvegicus, UniProt Q00960); assay: Displacement of [3H]ifenprodil from Wistar rat cerebral cortex GluN2B receptor after 120 mins; format: tissue-based
Sequence of Glutamate receptor ionotropic, NMDA 2B (Q00960 whole entry): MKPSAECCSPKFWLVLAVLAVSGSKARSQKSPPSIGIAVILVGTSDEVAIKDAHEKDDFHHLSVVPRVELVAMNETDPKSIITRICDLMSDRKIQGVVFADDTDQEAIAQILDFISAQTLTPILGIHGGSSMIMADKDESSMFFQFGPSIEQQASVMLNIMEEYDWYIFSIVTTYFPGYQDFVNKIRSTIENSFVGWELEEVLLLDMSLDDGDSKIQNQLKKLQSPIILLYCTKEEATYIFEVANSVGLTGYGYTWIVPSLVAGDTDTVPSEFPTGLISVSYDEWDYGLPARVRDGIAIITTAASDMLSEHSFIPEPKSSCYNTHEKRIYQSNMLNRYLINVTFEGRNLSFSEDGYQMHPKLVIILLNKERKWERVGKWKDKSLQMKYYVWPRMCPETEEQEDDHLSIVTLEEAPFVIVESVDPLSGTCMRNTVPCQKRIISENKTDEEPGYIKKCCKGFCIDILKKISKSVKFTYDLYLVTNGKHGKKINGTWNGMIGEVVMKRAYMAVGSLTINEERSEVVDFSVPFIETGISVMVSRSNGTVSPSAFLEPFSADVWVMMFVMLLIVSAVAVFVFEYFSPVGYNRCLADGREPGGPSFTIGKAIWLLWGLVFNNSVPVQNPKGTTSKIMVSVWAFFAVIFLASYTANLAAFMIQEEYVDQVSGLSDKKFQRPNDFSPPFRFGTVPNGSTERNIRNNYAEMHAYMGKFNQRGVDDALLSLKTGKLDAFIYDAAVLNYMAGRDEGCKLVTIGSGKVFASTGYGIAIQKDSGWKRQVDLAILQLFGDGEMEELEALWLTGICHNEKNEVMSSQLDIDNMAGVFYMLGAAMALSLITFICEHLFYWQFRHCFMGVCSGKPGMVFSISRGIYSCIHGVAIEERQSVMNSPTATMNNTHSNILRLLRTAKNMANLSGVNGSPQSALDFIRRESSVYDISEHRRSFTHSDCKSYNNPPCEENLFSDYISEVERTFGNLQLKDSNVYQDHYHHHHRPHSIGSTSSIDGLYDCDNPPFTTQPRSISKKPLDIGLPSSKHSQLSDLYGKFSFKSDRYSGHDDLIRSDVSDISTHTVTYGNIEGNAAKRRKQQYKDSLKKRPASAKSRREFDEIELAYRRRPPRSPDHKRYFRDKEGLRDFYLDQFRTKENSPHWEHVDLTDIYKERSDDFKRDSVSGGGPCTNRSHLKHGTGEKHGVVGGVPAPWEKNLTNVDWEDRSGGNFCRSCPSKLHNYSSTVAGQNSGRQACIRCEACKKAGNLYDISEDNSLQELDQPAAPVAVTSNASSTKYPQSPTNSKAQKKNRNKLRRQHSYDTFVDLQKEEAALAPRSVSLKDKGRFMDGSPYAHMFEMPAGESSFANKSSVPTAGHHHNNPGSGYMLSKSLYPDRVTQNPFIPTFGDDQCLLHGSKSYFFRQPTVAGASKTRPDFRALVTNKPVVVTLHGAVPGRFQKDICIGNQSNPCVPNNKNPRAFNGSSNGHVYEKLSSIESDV

Mus musculus = assay: Anticonvulsant activity in DBA/2 mouse assessed as prevention of audiogenic seizures at 100 umol/kg, ip administered 30 mins prior to testing; format: functional, organism-based
In short: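 DBA/2 mice genetically prone to sound-induced seizures (8-12 g, 22-25 days old), groups of 10 of either sex. Dosed ip in fresh 50% DMSO/50% sterile saline, or vehicle alone. After 30 min, 60 s habituation under a dome, then auditory stimulus (12-16 kHz, 109 dB) for 60 s or until tonic extension. Latency to and incidence of wild running, clonus, tonic phases were scored; incidence compared by Fisher's exact test.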

[3] = molecular target: Glutamate receptor ionotropic, NMDA 2B (Rattus norvegicus) (UniProt Q00960); assay: Displacement of [3H]ifenprodil from Wistar rat cerebral cortex GluN2B receptor at 0.1 uM relative to control

Compound | inhibition [1] [%] | pIC50 [2] | Activity (Mus musculus) | inhibition [3] [%]
CCc1ccc(CC2CCN(CC(=O)c3c[nH]c4ccc(O)cc34)CC2)cc1 | 75 | 7.15 | inactive | 
COc1ccc(CC2CCN(CC(=O)c3c[nH]c4ccc(O)cc34)CC2)cc1 | 16 | 5.89 |  | 
Cc1ccc(CC2CCN(CC(=O)c3c[nH]c4ccc(O)cc34)CC2)cc1C | < 5 | 5.48 |  | 
Cc1ccc(CC2CCN(CC(=O)c3c[nH]c4ccc(O)cc34)CC2)cc1 | 66 | 7.08 | inactive | 
O=C(Cc1c[nH]c2ccc(O)cc12)N1CCC(Cc2ccc(F)cc2)CC1 | 19 |  |  | 
O=C(CN1CCC(Oc2ccccc2)CC1)c1c[nH]c2ccc(O)cc12 | 9 |  |  | 
O=C(CN1CCC(Cc2ccccc2)CC1)c1c[nH]c2ccc(O)cc12 |  |  |  | 75
O=C(Cc1c[nH]c2ccc(O)cc12)N1CCC(Cc2ccccc2)CC1 | 5 |  |  | 
Oc1ccc2[nH]cc(CCN3CCC(Cc4ccccc4)CC3)c2c1 | 42 |  |  | 
